Experiment [1] can be described thus: Inhibitory constant for Dopamine receptor D1-like.
Experiment [2] in a line: Inhibitory constant for Dopamine receptor D2-like.
The species named for experiment [3] is Rattus norvegicus. The experiment in a line: Amount of cGMP level in rat neostriatal membranes after incubation at 0.1 uM. The class given is functional. In a few lines:
(§1)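 Rat striatal membranes in 0.1 M phosphate buffer pH 7.0 with MgCl2 and 2.25 mM IBMX at 37 °C; reaction started with 54 µM GTP, 60 min at 37 °C; compounds at 0.1, 1.0, 10 µM. Stopped with HCl, boiled 5 min, centrifuged, filtered; cGMP measured by reverse-phase HPLC at 254 nm against standards, confirmed by cGMP EIA; mean ± SEM of triplicates.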

Experiment [4] is filed under the species Rattus norvegicus. Kind of experiment: Amount of cGMP level in rat neostriatal membranes after incubation at 10 uM. The experiment is classed as functional. In a few lines:
as §1

The species named for experiment [5] is Rattus norvegicus. The experiment in a line: Amount of cGMP level in rat neostriatal membranes after incubation at 1.0 uM. The experiment is classed as functional. Summed up: as §1
Experiment [6] is filed under the species Rattus norvegicus. The experiment in a line: Amount of cGMP in rat neostriatal membranes after incubation at 0.1 uM. The experiment is classed as functional. In a few lines:
as §1

For experiment [7], the species on record is Rattus norvegicus. Kind of experiment: Amount of cGMP in rat neostriatal membranes after incubation at 1.0 uM. The experiment is classed as functional. Summed up: as §1
Experiment [8] is filed under the species Rattus norvegicus. The experiment in a line: Amount of cGMP in rat neostriatal membranes after incubation at 10 uM. The experiment is classed as functional. In a few lines: as §1
The nature of experiment [9]: Inhibitory constant for [3H]YM-09151-2 binding to Dopamine receptor D2-like in porcine striatal membranes. The experiment is classed as cell membranes, Sus scrofa, Striatum, Membrane.
Experiment [10] is filed under the species Rattus norvegicus. Kind of experiment: Amount of cAMP level in rat neostriatal membranes after incubation at 100 uM. The class given is functional. In a few lines: (§2)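 Rat striatal membranes; adenylyl cyclase reaction in 0.1 M Tris-HCl pH 8.3, 10 mM MgCl2, 0.1 M KCl, 37 °C, 60 min; compounds at 1, 10, 100 µM. Stopped with HCl (final 0.01 M) plus 5 min boiling, centrifuged, filtered. cAMP quantified by reverse-phase HPLC at 254 nm against standards, confirmed by cAMP EIA; pmol/mg protein, mean ± SEM of triplicates.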
In general terms: Changes in cAMP serve as a functional read-out for many G protein-coupled receptors.

Experiment [11] is filed under the species Rattus norvegicus. The experiment in a line: Amount of cAMP level in rat neostriatal membranes after incubation at 10 uM. The class given is functional. Summed up:
as §2

Experiment [12] is filed under the species Rattus norvegicus. Kind of experiment: Decrease of basal cAMP concentration mediated by striatal adenylyl cyclase activity in rat neostriatal membrane at 100 uM. The class given is functional. In a few lines: as §2
For experiment [13], the species on record is Rattus norvegicus. Kind of experiment: Amount of cAMP level in rat neostriatal membranes after incubation at 1 uM. The class given is functional. In a few lines: as §2
A short description of experiment [14]: Inhibitory constant for [3H]YM-09151-2 binding to Dopamine receptor D2-like in porcine striatal membranes; NA= not active until 1e-5M. The class given is cell membranes, Sus scrofa.
Experiment [15] concerns the target Adenylate cyclase type 2 (Rattus norvegicus) (UniProt P26769). The experiment in a line: Inhibition of basal striatal adenylyl cyclase activity in rat neostriatal membrane at 100 uM. The class given is functional, cell membranes. In a few lines: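 Rat striatal membranes incubated 60 min at 37 °C in 0.1 M Tris-HCl pH 8.3, 10 mM MgCl2, 0.1 M KCl. Reaction stopped with HCl (0.01 M final) and 5 min boiling. Filtered supernatant analysed for cAMP by reverse-phase HPLC at 254 nm against standards, confirmed by cAMP EIA. Tested at 1, 10 and 100 µM. Triplicates reported as mean ± SEM.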

For orientation: pKi means the Ki on a negative log10 scale, so that one unit is a factor of ten. A low value points to a high Ki. As usually defined, the inhibition is the change of the read-out against control, counted positive when it falls. Read a low inhibition as a weak effect.

SMILES strings stand for the structures. pKi: −log10 of the molar value.

Chain of Adenylate cyclase type 2 (Rattus norvegicus) (P26769 whole entry): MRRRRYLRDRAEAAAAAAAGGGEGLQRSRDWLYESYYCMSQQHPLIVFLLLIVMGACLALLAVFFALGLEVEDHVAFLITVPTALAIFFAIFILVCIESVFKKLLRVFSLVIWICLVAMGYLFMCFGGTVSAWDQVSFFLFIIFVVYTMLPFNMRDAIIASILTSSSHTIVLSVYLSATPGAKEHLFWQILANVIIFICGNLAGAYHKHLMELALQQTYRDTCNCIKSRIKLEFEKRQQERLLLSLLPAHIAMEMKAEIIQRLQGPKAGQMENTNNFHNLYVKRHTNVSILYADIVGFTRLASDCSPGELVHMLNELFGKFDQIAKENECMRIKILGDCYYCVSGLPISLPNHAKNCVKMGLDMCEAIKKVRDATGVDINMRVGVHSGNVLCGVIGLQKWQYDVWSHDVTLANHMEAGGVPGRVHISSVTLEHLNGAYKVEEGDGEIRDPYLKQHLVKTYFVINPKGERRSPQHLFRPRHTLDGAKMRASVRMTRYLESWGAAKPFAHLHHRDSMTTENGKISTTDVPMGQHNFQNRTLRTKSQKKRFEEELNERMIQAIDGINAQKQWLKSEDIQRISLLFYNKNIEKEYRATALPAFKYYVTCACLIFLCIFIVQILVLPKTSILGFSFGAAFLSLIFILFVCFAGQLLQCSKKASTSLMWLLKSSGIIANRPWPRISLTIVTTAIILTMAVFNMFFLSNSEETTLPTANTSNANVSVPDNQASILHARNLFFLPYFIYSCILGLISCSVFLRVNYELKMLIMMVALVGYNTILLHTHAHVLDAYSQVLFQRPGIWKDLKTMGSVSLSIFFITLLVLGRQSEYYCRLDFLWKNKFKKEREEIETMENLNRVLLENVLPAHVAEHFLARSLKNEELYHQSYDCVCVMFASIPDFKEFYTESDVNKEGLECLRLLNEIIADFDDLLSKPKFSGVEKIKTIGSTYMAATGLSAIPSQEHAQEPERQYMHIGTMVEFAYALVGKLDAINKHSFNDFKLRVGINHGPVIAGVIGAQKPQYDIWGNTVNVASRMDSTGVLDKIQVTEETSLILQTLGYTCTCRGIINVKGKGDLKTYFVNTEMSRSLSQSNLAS

For `CN1CCc2cc(F)c(O)cc2C1C1(c2ccccc2Cl)CC1` (stereo not drawn), the pKi in experiment [1] was 9.74; in experiment [2] it was 6.35.

`Oc1cc2c(cc1O)C(c1ccccc1)CNCC2` (stereo not drawn): the figures for the cGMP content (pmol/mg protein) in the experiment listed under Rattus norvegicus [3], in the experiment listed under Rattus norvegicus [4] and in the experiment listed under Rattus norvegicus [5] were 12.4, 18.2 and 17.4, respectively.

`CN1CCc2cc(Cl)c(O)cc2[C@@H](c2ccccc2)C1`: the results for the cGMP content (pmol/mg protein) in the experiment filed under Rattus norvegicus [6], in the experiment listed under Rattus norvegicus [7] and in the experiment filed under Rattus norvegicus [8] were 11.5, 6.62 and 6.15, respectively.

Molecule `CN[C@@H]1Cc2cc(OC)c(F)cc2[C@H]1c1ccccc1` had a pKi in [9] of 5.51.

For `COc1cc2c(cc1F)[C@@H](c1ccccc1)[C@H](N(C)C)C2`, the pKi in experiment [9] was 5.37.

In experiment [9], `CN[C@@H]1Cc2cc(O)c(F)cc2[C@H]1c1ccccc1` showed a pKi of 5.37.

`COc1cc2c(cc1F)C[C@@H](N(C)C)[C@@H]2c1ccccc1` had a pKi in experiment [9] of 5.72.

In experiment [9], `COc1cc2c(cc1F)[C@@H](c1ccccc1)[C@H](N)C2` gave a pKi of 4.92.

For the molecule `CCCN(C)[C@@H]1Cc2cc(O)c(F)cc2[C@H]1c1ccccc1`, the cGMP content (pmol/mg protein) in the experiment listed under Rattus norvegicus [3] stood at 11.5; in the experiment listed under Rattus norvegicus [4] it was 5.56; in the experiment listed under Rattus norvegicus [5] it was 7.45. This molecule also gave a pKi in experiment [9] of 6.62.

On to `CCN1CCCC1CNC(=O)c1cc(S(N)(=O)=O)ccc1OC` (stereo not drawn), for which the cGMP content (pmol/mg protein) was determined as 12.5 in the experiment filed under Rattus norvegicus [3], 17.7 in the experiment filed under Rattus norvegicus [4] and 17.3 in the experiment filed under Rattus norvegicus [5].

Regarding `CCCN(C)[C@@H]1Cc2cc(F)c(O)cc2[C@H]1c1ccccc1`, the figures for the cGMP content (pmol/mg protein) in the experiment filed under Rattus norvegicus [3], in the experiment listed under Rattus norvegicus [4] and in the experiment listed under Rattus norvegicus [5] were 10.9, 1.78 and 5.79, respectively. In experiment [9], this molecule had a negative-log Ki (pKi) of 6.19. The cAMP content (pmol/mg protein) in the experiment listed under Rattus norvegicus [10] was 74.4; in the experiment listed under Rattus norvegicus [11], 93; in the experiment listed under Rattus norvegicus [13], 103. Moreover, in the experiment filed under Rattus norvegicus [12], the Decrease was found to be 30%.

`CN[C@@H]1Cc2cc(F)c(OC)cc2[C@H]1c1ccccc1` gave a pKi in [9] of 5.59.

`C=CCN(C)[C@@H]1Cc2cc(OC)c(F)cc2[C@H]1c1ccccc1` had a pKi in [9] of 6.51.

In [9], `C=CCN(C)[C@@H]1Cc2cc(F)c(OC)cc2[C@H]1c1ccccc1` showed a pKi of 6.19. This pKi lies 0.32 log units lower than the previous one.

The molecule `CCCN(CCC)[C@@H]1Cc2cc(O)c(F)cc2[C@H]1c1ccccc1` had a pKi in [9] of 4.92.

Take `N[C@@H]1Cc2cc(F)c(O)cc2[C@H]1c1ccccc1`: in [9], the pKi is 4.72.

Regarding `CN(C)[C@@H]1Cc2cc(F)c(O)cc2[C@H]1c1ccccc1`, the pKi in experiment [9] is 5.35.

As to `N[C@@H]1Cc2cc(O)c(F)cc2[C@H]1c1ccccc1`, in experiment [9], the pKi was 4.82.

Consider `CN[C@@H]1Cc2cc(F)c(O)cc2[C@H]1c1ccccc1`, for which the pKi in experiment [9] is 5.29. Against the preceding molecule, the pKi is 0.47 log units higher.

As to `Br.CN(C)[C@@H]1Cc2cc(O)c(F)cc2[C@H]1c1ccccc1`, in [14], the Ki result is listed as “Not Active”.

With `NCCc1ccc(O)c(O)c1`, the cGMP content (pmol/mg protein) in the experiment filed under Rattus norvegicus [3] is 11.7; in the experiment listed under Rattus norvegicus [4], 4.02; in the experiment listed under Rattus norvegicus [5], 6.15. Besides, the cAMP content (pmol/mg protein) was 85.6 in the experiment filed under Rattus norvegicus [10], 89.8 in the experiment filed under Rattus norvegicus [11] and 95.1 in the experiment listed under Rattus norvegicus [13].

`CCCN(C)[C@@H]1Cc2cc(OC)c(F)cc2[C@H]1c1ccccc1`: the cGMP content (pmol/mg protein) was determined as 11.2 in the experiment filed under Rattus norvegicus [3], 3.78 in the experiment filed under Rattus norvegicus [4] and 4.96 in the experiment filed under Rattus norvegicus [5]. Also, the pKi in experiment [9] was 6.57. The cAMP content (pmol/mg protein) in the experiment filed under Rattus norvegicus [10] was 84.6; in the experiment listed under Rattus norvegicus [11], 103; in the experiment filed under Rattus norvegicus [13] it was 105.

For the molecule `CCCN(C)[C@@H]1Cc2cc(F)c(OC)cc2[C@H]1c1ccccc1`, the cGMP content (pmol/mg protein) in the experiment filed under Rattus norvegicus [3] turned out to be 10.4; in the experiment listed under Rattus norvegicus [4], 3.9; in the experiment filed under Rattus norvegicus [5], 6.86. In experiment [9], this molecule gave a pKi of 6.32.

As to `CCCN(CCC)[C@@H]1Cc2cc(F)c(O)cc2[C@H]1c1ccccc1`, the cGMP content (pmol/mg protein) in the experiment filed under Rattus norvegicus [3] came to 11.6; in the experiment filed under Rattus norvegicus [4], 4.37; in the experiment listed under Rattus norvegicus [5] it was 7.32. For the same molecule, the pKi in [9] is 6.04.

On to `CCCN(CCC)[C@@H]1Cc2cc(OC)c(F)cc2[C@H]1c1ccccc1`, for which, in experiment [9], the pKi was 6.26.

Regarding `C=CCN(C)[C@@H]1Cc2cc(O)c(F)cc2[C@H]1c1ccccc1`, the pKi in experiment [9] is 6.19. This pKi and that of the molecule before are within 0.2 log units of each other.

The molecule `COc1cc2c(cc1F)C[C@@H](N)[C@@H]2c1ccccc1` showed a pKi in experiment [9] of 4.77.

Take `CCCN(CCc1ccccc1)CCc1cccc(O)c1`: the cGMP content (pmol/mg protein) in the experiment filed under Rattus norvegicus [3] stood at 10.4; in the experiment listed under Rattus norvegicus [4] it was 3.78; in the experiment listed under Rattus norvegicus [5] it was 7.45. Further, the cAMP content (pmol/mg protein) worked out at 79.3 in the experiment filed under Rattus norvegicus [10], 93.1 in the experiment filed under Rattus norvegicus [11] and 104 in the experiment listed under Rattus norvegicus [13]. The molecule further gave an inhibition in experiment [15] of 25%.

On to `CCCN(CCC)[C@@H]1Cc2cc(F)c(OC)cc2[C@H]1c1ccccc1`, for which the cGMP content (pmol/mg protein) came to 10.6 in the experiment filed under Rattus norvegicus [3], 5.79 in the experiment listed under Rattus norvegicus [4] and 6.97 in the experiment listed under Rattus norvegicus [5]. Besides, in experiment [9], the pKi was 6.77.

In the case of `C=CCN(C)[C@@H]1Cc2cc(F)c(O)cc2[C@H]1c1ccccc1`, in [9], the pKi is 6.02.

The record behind these values is ChEMBL document CHEMBL1143580 (J Med Chem, 2005).
